HCV core dimer: blocks dimerization of HCV core protein | TR-FRET GST/Flag-core106 dimerization, 1536-well | inhibition, % at 5 µM | 0.33% of 300,000 active;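 active means inhibition above the mean of all tested compounds plus 3 SD, set per screening campaign, cut at about 45% in these data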
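assay system = GST-tagged and Flag-tagged HCV core protein residues 1-106 | controls = unlabelled core106 and no-GST-core106 wells | incubation = compound-protein-antibody incubation 4 h at 22.5 °C | probe or stimulus = Eu donor and XL665 acceptor anti-tag antibodies | read-out = % inhibition based on acceptor/donor emission ratio | signal = TR-FRET 671 and 617 nm emission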
HSF1 activator: increases HSF-1 driven luciferase reporter signal; activation, % at 9 µM; NIH3T3-HGL HSF-1 luciferase reporter, MG132, 8 h; 100% = twice DMSO control signal; AID 504408; 1.7% of 300,000 active;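 active means mean replicate activation of at least 50% with a set share of replicates each reaching 50%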;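 further: 0% = median of the neutral control wells and 100% = twice that signal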
NS3 helicase inh: blocks Hepatitis C virus NS3 helicase unwinding; inhibition, % at 10.9 µM; NS3 helicase DNA unwinding, Cy5 molecular beacon fluorescence; 0.56% of 290,000 active;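 active means inhibition above the mean of all tested compounds plus 3 SD, set per campaign, cut at about 35% in these data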;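 further: 0% = DMSO wells and 100% = thioflavine S control wells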
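System: HCV NS3 helicase fragment; control set: DMSO and thioflavine S; technique: Cy5 fluorescence at 0 and 60 min, beacon hairpin quenching; reagent: beacon DNA duplex substrate plus ATP; replicates: singlicate; schedule: 1 h reaction at 25 °C, ATP-initiated; medium: MOPS buffer pH 6.5 with MgCl2, DTT, Tween20, BSA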
HSF1 inhib: HSF1 inhibition. NIH3T3-HGL HSE-luciferase, MG132-induced, luminescence 8 h; active compounds read low. activity change, negative = inhibition, % at 7.5 µM (by protocol). 0.77% of 300,000 active. AID 2098;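 active means more than half of replicate wells show activity change below -50%, luminescence cut by over half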;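 further: luciferase reports HSF-1 transcriptional activity via heat shock element; 0% = median of DMSO wells and -100% = zero luminescence signal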
HSP90 inh: blocks HSP90-mediated luciferase refolding in reticulocyte lysate. Rabbit reticulocyte lysate, luciferase refolding luminescence, 3 h. inhibition, % at 5.6 µM. 0.91% of 290,000 active. AID 1789;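 active means inhibition above the screen-wide mean plus 3 SD, computed separately per campaign, cut at about 16% in these data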;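 further: 0% = DMSO wells and 100% = 60 µM geldanamycin wells; inhibitors lower the luminescence because luciferase stays unfolded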
DNA FID counter-1: fluorescent intercalator displacement, NS3 helicase counter-screen. AID 1845. 0.17% of 290,000 active. inhibition, % at 7.9 µM. DNA fluorescent intercalator displacement, fluorescence;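 further: 0% = vehicle and 100% = reference compound; higher means more ethidium bromide displaced from hairpin DNA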
NS3 helicase cf: confirmation of Hepatitis C virus NS3 helicase inhibitors; NS3 helicase DNA unwinding, Cy5 molecular beacon fluorescence; inhibition, % at 10.9 µM; 31% of 1,600 active; shares compounds with NS3 helicase inh;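 active means inhibition above the mean of all tested compounds plus 3 SD, cutoff set per campaign, cut at about 36% in these data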
DNA FID counter-2: counter-screen for HCV NS3 helicase inhibitors: DNA intercalator displacement | inhibition, % at 7.9 µM | DNA fluorescent intercalator displacement, fluorescence | 4% of 1,600 active | AID 1945 | shares compounds with NS3 helicase inh;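 further: 0% = vehicle and 100% = reference compound; higher means more displacement of ethidium bromide from the DNA hairpin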
FID counter DR: counter-screen for HCV NS3 helicase inhibitors: DNA intercalator displacement dose response. shares compounds with NS3 helicase inh. fluorescent intercalator displacement from DNA, fluorescence. IC50, µM. 120 tested, under 10 active. AID 2172; call rule not given here
Active calls of the source: *. Most compounds without a hit are left out; they make up all but 3.9% or so of the library. Unless noted, no stated cut-off is given here; in the data, active means inhibition above about 37%; inactive means the rest.

Results for Cc1cccc(N=C2NN=C(c3c(C)[nH]c4ccccc34)CS2)c1 ?
HCV core dimer: 13; HSF1 activator: 33; NS3 helicase inh: -2; HSF1 inhib: -7; HSP90 inh: -2; DNA FID counter-1: 9

How did NC(=O)Cn1c(=O)n(Cc2ccco2)c(=O)c2c3c(sc21)CCCCC3 do in these assays?
HCV core dimer: 30; HSF1 activator: -9; NS3 helicase inh: 39*; HSF1 inhib: -4; HSP90 inh: 4; DNA FID counter-1: -15; NS3 helicase cf: 5; DNA FID counter-2: -13

What do the screens show for `COc1cc(Br)c(-c2sc(Nc3ccccc3)n[n+]2-c2ccc(F)cc2)cc1OC`?
HCV core dimer: -35; HSF1 activator: 7; NS3 helicase inh: 45*; HSF1 inhib: 2; HSP90 inh: 0; DNA FID counter-1: -17; NS3 helicase cf: 13; DNA FID counter-2: -5

Results for C[C@H](NC(=O)c1ccc(Cl)cc1)C(=O)NCCc1ccc(S(N)(=O)=O)cc1 ?
HCV core dimer: 2; HSF1 activator: 1; NS3 helicase inh: 3; HSF1 inhib: -4; HSP90 inh: 1; DNA FID counter-1: -3

How did Cc1cc([N+](=O)[O-])ccc1NC(=O)c1sc2ncn(CC(=O)N3CCOCC3)c(=O)c2c1C do in these assays?
HCV core dimer: -2; HSF1 activator: 38; NS3 helicase inh: -2; HSF1 inhib: 15; HSP90 inh: -8; DNA FID counter-1: -8

Results for O=C(Nc1cccnc1)c1cc(-c2ccccc2)on1 ?
HCV core dimer: -1; HSF1 activator: 9; NS3 helicase inh: -10; HSF1 inhib: 9; HSP90 inh: 5; DNA FID counter-1: -8

Results for O=C(O)C1Nc2c(O)cccc2C2C=CCC12 (stereo unspecified) ?
HCV core dimer: 50*; NS3 helicase inh: 58*; HSP90 inh: 1; DNA FID counter-1: 0; NS3 helicase cf: 110*; DNA FID counter-2: 14; FID counter DR: >79

How did O=C(O)c1ccc2c(c1)C(=O)/C(=C\c1ccco1)C2=O do in these assays?
HCV core dimer: -19; HSF1 activator: -2; NS3 helicase inh: 62*; HSF1 inhib: 0; HSP90 inh: 12; DNA FID counter-1: -1; NS3 helicase cf: -15; DNA FID counter-2: 11

Results for COc1ccc(OC)c(/C=C2\SC(=S)N(C(C(=O)O)c3ccccc3)C2=O)c1 (stereo unspecified) ?
HCV core dimer: 13; HSF1 activator: -1; NS3 helicase inh: 47*; HSF1 inhib: -6; HSP90 inh: -1; DNA FID counter-1: -13; NS3 helicase cf: 84*; DNA FID counter-2: 16

How did N#Cc1ccc(-c2ccco2)nc1SCC(=O)c1ccc(Cl)cc1 do in these assays?
HCV core dimer: 8; HSF1 activator: 24; NS3 helicase inh: 38*; HSF1 inhib: 6; HSP90 inh: 2; DNA FID counter-1: -6; NS3 helicase cf: 12; DNA FID counter-2: 14

What do the screens show for `COc1ccc(Cl)cc1NC(=O)c1ccc2c(SCC(=O)O)c3c(nc2c1)CCCC3`?
HCV core dimer: 0; HSF1 activator: 29; NS3 helicase inh: 3; HSF1 inhib: 15; HSP90 inh: 1; DNA FID counter-1: -24

Results for COc1ccc(CC(=O)Nc2c(C(=O)N3CCN(c4ncccn4)CC3)oc3ccccc23)cc1 ?
HCV core dimer: -5; HSF1 activator: 0; NS3 helicase inh: -9; HSF1 inhib: 3; HSP90 inh: -2; DNA FID counter-1: -45

How did O=C(O)CCn1cc(C(=O)O)c(-c2ccccc2)n1 do in these assays?
HCV core dimer: 0; HSF1 activator: 10; NS3 helicase inh: 45*; HSF1 inhib: -8; HSP90 inh: 4; DNA FID counter-1: 2; NS3 helicase cf: -12; DNA FID counter-2: 2

Results for CCOC(=O)c1ccc2c(c1)C1C=CCC1C(C(=O)OCC)N2 (stereo unspecified) ?
HCV core dimer: 55*; HSF1 activator: 2; NS3 helicase inh: 51*; HSF1 inhib: 3; HSP90 inh: -3; DNA FID counter-1: -12; NS3 helicase cf: 14; DNA FID counter-2: 7

What do the screens show for `CSc1nnc(-c2ccco2)c(-c2ccco2)n1`?
HCV core dimer: 16; HSF1 activator: 20; NS3 helicase inh: 37*; HSF1 inhib: 7; HSP90 inh: 1; DNA FID counter-1: -10; NS3 helicase cf: 25; DNA FID counter-2: 14

Results for CC(=O)Nc1cc(S(=O)(=O)C(F)(F)F)ccc1Cl ?
HCV core dimer: 5; HSF1 activator: -12; NS3 helicase inh: -1; HSF1 inhib: -2; HSP90 inh: 7; DNA FID counter-1: 3

What do the screens show for `Clc1cccc(-c2sc(Nc3ccccc3)n[n+]2-c2ccccc2)c1Cl`?
HCV core dimer: -12; HSF1 activator: 11; NS3 helicase inh: 69*; HSF1 inhib: 9; HSP90 inh: 3; DNA FID counter-1: -10; NS3 helicase cf: 9; DNA FID counter-2: 20

How did C(=N\Nc1nc2ccccc2[nH]1)/c1ccc2ncccc2c1 do in these assays?
HCV core dimer: -15; HSF1 activator: 41; NS3 helicase inh: -30; HSF1 inhib: 15; HSP90 inh: 4; DNA FID counter-1: 21

How did C/C(=N\NC(=O)NC1CCCCC1)C1CCCCC1 do in these assays?
HCV core dimer: -3; HSF1 activator: -2; NS3 helicase inh: -3; HSF1 inhib: 3; HSP90 inh: -6; DNA FID counter-1: -14

Results for CSc1ccc(NC(=O)Nc2ccc(C(=O)NCC(=O)O)cc2)cc1 ?
HSF1 activator: -6; NS3 helicase inh: 25; HSF1 inhib: -5; HSP90 inh: 2; DNA FID counter-1: -24; NS3 helicase cf: -27; DNA FID counter-2: 5

How did COc1ccc(N=C2SC(CC(=O)Nc3ccccc3OC)C(=O)N2Cc2ccco2)cc1 (stereo unspecified) do in these assays?
HCV core dimer: 14; HSF1 activator: 30; NS3 helicase inh: 41*; HSF1 inhib: 0; HSP90 inh: 0; DNA FID counter-1: -28; NS3 helicase cf: -14; DNA FID counter-2: -26

Results for Cc1ccc(NNC2CC(=O)N(c3cccc(Cl)c3)C2=O)cc1 (stereo unspecified) ?
NS3 helicase inh: 31; HSP90 inh: 0; DNA FID counter-1: -16

What do the screens show for `CN(C)c1ccc(C=Nc2ccc(N(C)C)cc2)cc1`?
HCV core dimer: -79; HSF1 activator: 2; NS3 helicase inh: 37*; HSF1 inhib: -2; HSP90 inh: 2; DNA FID counter-1: 5; NS3 helicase cf: 5; DNA FID counter-2: 17

Assay outcomes as filed in PubChem.
